High-throughput results from PubChem BioAssay.
SIRT5 block: SIRT5 desuccinylase inhibitors, primary screen, biochemical, fluorescence imaging, single point, set 5; NAD-dependent protein deacylase sirtuin-5, mitochondrial (Homo sapiens), Q9NXA8; Purified SirT5, succinyl-peptide AMC, trypsin-coupled fluorescence; inhibition, % at 15 µM; 330,000 compounds, 1.1% hits; AID 652115, 2013; in the data active = inhibition above about 15%
S100A4 inh HTS: inhibitors of S100A4-myosin IIA peptide binding, primary screen, biochemical, fluorescence polarization, TAMRA-MyoIIA peptide; inhibition, % at 10.7 µM; 360,000 compounds, 0.14% hits; Protein S100-A4 (Homo sapiens), P26447; AID 652163, 2013;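 active = mean inhibition of at least 70% across replicates, with every replicate also reaching that level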
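Material: S100A4 monomer protein / Buffer or medium: 50 mM HEPES pH 7.2, 10 mM CaCl2, 100 mM KCl / Times: 5 min incubation before reading / Benchmarks: neutral control DMSO, positive control TFP / Reagent: labelled myosin peptide probe, 5 nM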
FGF22 binding: binders of human FGF22 protein, primary screen, FGF22 synaptogenesis inhibitor project, biophysical, thermal shift, single point; Fibroblast growth factor 22 (Homo sapiens), Q9HCT0; recombinant FGF22 thermal shift, SYPRO orange fluorescence; percent of sucrose octasulfate shift, DMSO zero; activity (Tm shift, normalised), % at 9.99 µM; 340,000 compounds, 1.5% hits;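 active = mean Tm shift, scaled 0 neutral to 100 positive control, at about 1.3% or above, every replicate too, limit read from the data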
miR-122 sensor: miR-122 Renilla sensor signal increase in Huh7, primary screen, miR-122 inhibitor project, cell-based, single point, plate reader; 340,000 compounds, 0.3% hits; activation (reporter increase), % at 12.5 µM; Huh7 miR-122 Renilla luciferase sensor, 48 h; neutral wells = 0, positive control = 100;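 active = mean replicate activation score at least 90 and every replicate individually at or above 90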;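 note: higher luciferase means less miR-122 activity so hits act as miR-122 inhibitors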
E-sel inducer: E-selectin induction in HUVECs, primary screen, imaging, HUVEC, immunofluorescence imaging, single point. 260,000 compounds, 0.37% hits. AID 686992, 2013. normalized: neutral wells 0, TNF-alpha wells 100. activation, % at 7.58 µM. P16581;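 active = mean E-selectin-positive cell signal at least 10% of the positive control, reached in at least 60% of replicates, without over 20% cell loss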
Target sequence (P16581 whole entry, looked up): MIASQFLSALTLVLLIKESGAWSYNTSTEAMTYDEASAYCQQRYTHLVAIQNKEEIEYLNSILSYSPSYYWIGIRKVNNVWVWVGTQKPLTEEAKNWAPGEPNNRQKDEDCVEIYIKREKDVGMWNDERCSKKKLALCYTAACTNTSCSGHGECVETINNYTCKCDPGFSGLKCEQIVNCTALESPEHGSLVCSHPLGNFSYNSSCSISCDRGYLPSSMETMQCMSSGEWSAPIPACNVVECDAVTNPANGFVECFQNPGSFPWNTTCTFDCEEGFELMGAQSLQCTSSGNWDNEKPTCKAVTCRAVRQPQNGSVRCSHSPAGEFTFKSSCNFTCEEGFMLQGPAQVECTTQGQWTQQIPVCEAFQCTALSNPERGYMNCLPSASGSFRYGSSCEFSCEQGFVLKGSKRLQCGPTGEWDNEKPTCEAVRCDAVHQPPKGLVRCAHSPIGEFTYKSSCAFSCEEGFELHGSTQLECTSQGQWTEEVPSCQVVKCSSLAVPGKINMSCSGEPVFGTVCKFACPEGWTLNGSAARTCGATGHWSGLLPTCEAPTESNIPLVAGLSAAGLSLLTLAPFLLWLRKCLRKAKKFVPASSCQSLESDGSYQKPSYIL
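System: HUVEC / Compound: single concentration / Signal: immunofluorescence imaging / Read-out: percent E-selectin-positive cells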
* marks the source's active call; other numbers are inactive results; · = no result shown; ! = not confirmed by another sample; [ ] = remark or other dose. The list is not random: actives were taken first. Their share in the collection is about 2.5%.

SMILES | SIRT5 block | S100A4 inh HTS | FGF22 binding | miR-122 sensor | E-sel inducer
COc1ccc(C2=Nn3c(nnc3-c3ccccc3OC)SC2)cc1OC1CCOC1 (stereo not given) | · | 0 | 0 | 131* | 0
C[C@@H]1CN([C@H](C)CO)C(=O)c2cc(NC(=O)CCCCCC(=O)Nc3ccccc3N)ccc2O[C@@H]1CN(C)Cc1ccc(Cl)c(Cl)c1 | 24* | 9 | 0 | -9[16.7 µM] | 7
COc1ccc(/C=N/NC(=O)c2ccc(CSc3nncn3C)cc2)cc1OC | -2 | -4 | 0 | -2 | 0
C[C@@H]1CCCCO[C@H](CN(C)S(=O)(=O)c2ccccc2)[C@@H](C)CN([C@H](C)CO)C(=O)c2cc(NC(=O)CCC(F)(F)F)ccc2O1 | -3 | -26 | 3.9* | 2[16.7 µM] | 0
CCCC(=O)N1CCC2(CC1)CN(C(=O)Nc1c(C)noc1C)[C@@H](CO)c1c2c2ccc(OC)cc2n1C | -4 | 3 | 0 | · | 0
CC(=O)N1[C@H](CO)[C@@H](c2ccc(-c3cccc(F)c3)cc2)[C@H]1CNC(=O)C1CC1 | · | · | · | 7[16.7 µM] | 0
COc1ccc(S(=O)(=O)Nc2ccc3c(c2)CC(=O)N([C@H](C)CO)C[C@H](C)[C@H](CN(C)Cc2ccc(C(=O)O)cc2)O3)cc1 | -3 | 3 | 0 | -1[16.7 µM] | 0
CCN(CC)S(=O)(=O)c1cccc(-c2nnc(SCC(=O)N3CCC(C(=O)O)CC3)n2N)c1 | 14 | 5 | 0 | · | 0
CCOC(=O)c1cc2ccc3ccccc3c2oc1=O | 24* | 1 | 0 | 0 | ·
O=C(C[C@H]1CC[C@H]2[C@@H](COC[C@@H](O)CN2C(=O)Nc2cccc(F)c2)O1)NCc1ccccc1Cl | · | · | 0 | 6[16.7 µM] | 0
O=C(Nc1cc(F)ccc1F)N1CC(=O)N2[C@H](C1)[C@H](c1ccc(C#CC3CCCCC3)cc1)[C@@H]2CO | 18* | 6 | -1 | · | 0
C[C@H]1CCCCO[C@@H](CN(C)CC2CCCCC2)[C@@H](C)CN([C@@H](C)CO)C(=O)c2cc(NC(=O)Nc3ccc4c(c3)OCO4)ccc2O1 | -1 | 5 | 1.7* | -22[16.7 µM] | 0
CCOc1ccccc1NC(=O)C(CC)Sc1nc2ccncc2[nH]1 (stereo not given) | 0 | 2 | 0 | -7 | ·
CC(C)CN1CCN(Cc2ccc3ncccc3c2)CC1CCO (stereo not given) | -3 | 0 | 44* | · | 0
C[C@@H]1CN([C@H](C)CO)C(=O)Cc2cc(NS(=O)(=O)c3ccc(Cl)cc3)ccc2O[C@H]1CN(C)S(=O)(=O)c1ccc(F)cc1 | 4 | -1 | 0 | 2[16.7 µM] | -1
CCCn1nnnc1NCc1ccc(SC)cc1 | -2 | -1 | 0 | 0 | 0
COc1ccc2c3c(n(C)c2c1)[C@H](CO)N(Cc1nccs1)CC31CCN(C(C)=O)CC1 | · | · | 0 | · | 0
CO[C@@H]1CN(C)C(=O)c2cc(NC(=O)c3cnccn3)ccc2OC[C@H](C)N(C(C)=O)C[C@@H]1C | · | 5 | 0 | · | 0
Cc1cc2ccccc2n1CCNC(=O)c1ccccc1 | · | · | · | -7 | ·
CCCCC(O)(CCCC)C(=O)NN(C(=O)OC)c1ccccc1 | -2 | 9 | 0 | 144* | ·
COCCCNC(=O)Cc1c(C)c2c(cc(C)c3c(C(C)(C)C)coc32)oc1=O | -6 | -2 | 0 | 90* | 0
Cc1csc2c(=O)sc(NC(=O)c3ccco3)nc12 | 3 | -5 | 0 | 117* | 1
C[C@@H]1CN([C@@H](C)CO)C(=O)c2cc(C#Cc3cccc(F)c3)cnc2O[C@@H]1CN(C)C(=O)C1CCC1 | 1 | 9 | 0 | 11[16.7 µM] | 0
O=C(COC(=O)/C=C/c1ccc(S(=O)(=O)N2CCOCC2)cc1)NCc1ccc(Cl)cc1 | 25* | 5 | 0 | 2 | 1
C=CCNC(=O)c1ccccc1NC(=O)COc1ccc(OC)cc1 | -1 | 2 | 44* | · | ·
SMILES | SIRT5 block | S100A4 inh HTS | FGF22 binding | miR-122 sensor | E-sel inducer
Cc1cc(C(=O)N/N=C2\CCCc3ccccc32)c(C)o1 | 1 | 2 | 0 | · | 0
CCNC(=O)C[C@H]1CC[C@H]2[C@H](COc3ccc(NS(=O)(=O)c4ccccc4C)cc3C(=O)N2C)O1 | 1 | 8 | 0 | 16[16.7 µM] | 0
CCN(CC(=O)Nc1c(F)cccc1F)C(=O)CCc1ccc(OC)cc1 | 6 | 2 | 44* | · | ·
COc1ccc(CN(C)C[C@@H]2Oc3c(NS(=O)(=O)c4ccc(OC)cc4)cccc3C(=O)N([C@@H](C)CO)C[C@H]2C)cc1 | -4 | -23 | 0 | 6[16.7 µM] | -1
C[C@]12c3[nH]c4ccccc4c3CCN1C(=O)C(CC(=O)NCc1cccc(C(F)(F)F)c1)C[C@@H]2C(=O)N1CCOCC1 (stereo not given in full) | 2 | 3 | 0 | 1 | 3
C[C@H](CO)N1C[C@H](C)[C@H](CN(C)S(=O)(=O)c2ccc(F)cc2)Oc2ccc(NC(=O)Nc3ccccc3)cc2C1=O | 3 | 12 | 0 | -7[16.7 µM] | 0
O=C(Nc1ccc(S(=O)(=O)Nc2nccs2)cc1)c1cccc(F)c1 | 32* | 2 | 0 | · | 0
Cc1cc(OCc2cc(C(=O)NC(C)c3cnn(C)c3)no2)cc(C)c1Cl (stereo not given) | · | -3 | 0 | 9 | 0
COc1ccc(C(=O)OCC(=O)Nc2cc(S(=O)(=O)N3CCOCC3)ccc2N2CCCC2)cc1 | 0 | 4 | 0 | · | 0
CCC(=O)N(C)C[C@H]1Oc2cc(C3=CCCC3)ccc2S(=O)(=O)N([C@@H](C)CO)C[C@@H]1C | 6 | -80 | 0 | 4[16.7 µM] | 71*
O=C(c1cccc([N+](=O)[O-])c1)c1ccccn1 | -4 | -5 | 0 | · | 1
O=C(Nc1ccc(N2CCCC2)c(Cl)c1)c1cccs1 | 67* | -1 | 1 | 8 | ·
O=C(Nc1ccccc1)NC1(c2cn(CC(=O)N3CCN(c4ccccc4)CC3)nn2)CCCCC1 | 2 | 7 | -1 | · | ·
Cc1[nH]c2ccccc2c1/C=N/NC(=O)CNC(=O)COc1ccccc1 | 113* | 9 | 0 | 2 | ·
C=CCOC(=O)C1=C[C@@H](c2ccc(Br)cc2)C[C@@H](OCc2ccc(CO)cc2)O1 | 26*! | -3 | 0 | -8 | 0
CC(C)NC(=O)N(C)C[C@@H]1Oc2ccc(NS(=O)(=O)c3cccs3)cc2CC(=O)N([C@H](C)CO)C[C@@H]1C | 3 | -3 | 0 | 6[16.7 µM] | 26*
COc1cccc(C#Cc2ccc3c(c2)[C@H]2[C@H](CCN2S(=O)(=O)c2cccc(OC)c2)[C@H](CO)N3)c1 | 8 | -13 | · | · | 0
C[C@H]1CN([C@@H](C)CO)C(=O)Cc2cc(NS(=O)(=O)c3ccc(Cl)cc3)ccc2O[C@@H]1CN(C)Cc1ccc2c(c1)OCO2 | 6 | 5 | 0 | -11[16.7 µM] | 0
CCN(CC)C(=O)CC(c1ccc(N(C)C)cc1)c1c(OC)cc(OC)c2c(-c3ccccc3)cc(=O)oc12 (stereo not given) | -3 | 4 | -1 | 99* | 0
Cc1ccc(C)c(NS(=O)(=O)c2cc(C(=O)NCc3ccco3)ccc2C)c1 | · | · | · | 200* | ·
Cc1oc(-c2ccc(-c3ccccc3)cc2)nc1CN(C)C1CCOC1 (stereo not given) | 18* | -2 | 0 | -2 | 0
S=C(NCc1cccs1)Nc1cccc(Cl)c1 | -2 | -24 | 0 | 220* | ·
C[C@@H]1CN([C@@H](C)CO)C(=O)Cc2cc(NC(=O)Nc3ccccc3)ccc2O[C@H]1CN(C)C | · | 3 | 0 | -2[16.7 µM] | -5
Cc1ccc(-n2cc(-c3ccccc3)c3c(N4CCN(C)CC4)ncnc32)cc1 | -1 | 9 | 42 | · | 0
